Experimental data taken from ChEMBL document CHEMBL1158069, “Antiplasmodial metabolites isolated from the marine octocoral Muricea austera” (J Nat Prod, 2006).

Legend:
Plasmodium falciparum = test: Antiplasmodial activity against chloroquine-resistant Plasmodium falciparum W2 as parasite DNA microfluorimetric assay; type: functional, organism-based
In short: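 P. falciparum W2 (chloroquine-resistant) grown by the Trager–Jensen method at 2% hematocrit in RPMI 1640 with 10% human serum. Growth inhibition read microfluorimetrically by PicoGreen intercalation into parasite DNA. IC50 in µM.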

Trypanosoma cruzi = test: Antitrypanosomal activity against Trypanosoma cruzi Tulahuen C4 infected in african green monkey Vero cells assessed as growth inhibition of […] by beta-galactosidase reporter gene assay; type: functional, organism-based
In short: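 Recombinant Tulahuen clone C4 expressing β-galactosidase reporter; […] grown inside Vero cells with test samples. β-Gal cleavage of chlorophenol red-β-D-galactoside (CPRG) read colorimetrically at 570 nm. IC50 taken as concentration giving 50% inhibition of parasite growth versus untreated control, on duplicate samples.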

Row | Compound | IC50 (Plasmodium falciparum) [µM] | IC50 (Trypanosoma cruzi) [µM]
1 | CC(=O)O/C1=C/Cc2c(C)coc2C/C(C)=C/CC1 | > 50 | 
2 | O=CNCCc1ccc(O)cc1 | > 50 | 
3 | CO[C@H]1O[C@H](C)[C@H](OC(=O)c2ccccc2)[C@H](OC(=O)c2ccccc2)[C@H]1OC(=O)c1ccccc1 | 43 | > 50
4 | O=C(CCCCC(=O)NCCc1ccc(O)cc1)NCCc1ccc(O)cc1 | 117 | 
5 | CO[C@@H]1O[C@H](C)[C@H](OC(=O)c2ccccc2)[C@H](OC(=O)c2ccccc2)[C@H]1OC(=O)c1ccccc1 | 36 | > 50
6 | CCCCCCCCCC(C)CC(=O)NCCc1ccc(O)cc1 (stereo not given) | 45 | > 50
7 | CCCCCCCCCCCC(=O)O[C@@H]1[C@@H](OC(=O)CCCCCCCCCCC)[C@@H](OC)OC[C@@H]1OC(=O)CCCCCCCCCCC | > 50 | > 50
8 | CC(=O)NCCc1ccc(O)cc1 | > 50 | 
9 | C=C[C@H]1CC[C@H]2[C@@H]3CC=C4C[C@@H](O[C@@H]5OC[C@@H](OC(C)=O)[C@@H](O)[C@@H]5O)CC[C@]4(C)[C@H]3CC[C@]12C | 80 | 101
10 | CCCCCCCCCCCC(=O)NCCc1ccc(O)cc1 | 47 | 
11 | O=C(NCCc1ccc(OC(=O)c2ccccc2)cc1)c1ccccc1 | 64 | 
12 | C=C[C@H]1CC[C@H]2[C@@H]3CC=C4C[C@@H](O[C@@H]5OC[C@@H](OC(C)=O)[C@@H](OC(C)=O)[C@@H]5OC(C)=O)CC[C@]4(C)[C@H]3CC[C@]12C | 28 | 28
13 | CCCCCCC(O)CCCCCCCCCCC(=O)NCCc1ccc(O)cc1 (stereo not given) | 62 | 
14 | O=C(NCCc1ccc(O)cc1)c1ccccc1 | > 50 | 
15 | CCCCCCCCCCCCNC(=O)CCc1ccc(O)cc1 | 24 | 
16 | CCCCCCCCCC(=O)NCCc1ccc(O)cc1 | 72 | 
17 | CCCCCCCCCCCCCC(=O)NCCc1ccc(O)cc1 | 34 | 

Row | Compound | IC50 (Plasmodium falciparum) [µM] | IC50 (Trypanosoma cruzi) [µM]
18 | C=C[C@]1(C)Cc2occ(C)c2C[C@H]1C(=C)OC(C)=O | 42 | 173
19 | CC1CS(=O)(=O)CCN1/N=C/c1ccc([N+](=O)[O-])o1 (stereo not given) [NIFURTIMOX] |  | 11
20 | CCCCCCCCC/C(C)=C\C(=O)NCCc1ccc(O)cc1 | 36 | > 50
21 | CO[C@@H]1O[C@H](COC(=O)c2ccccc2)[C@H](OC(=O)c2ccccc2)[C@H](OC(=O)c2ccccc2)[C@H]1OC(=O)c1ccccc1 | > 50 | > 50
22 | CO[C@@H]1OC[C@H](OC(=O)c2ccccc2)[C@H](OC(=O)c2ccccc2)[C@H]1OC(=O)c1ccccc1 | 21 | > 50
23 | O[C@@H]1[C@@H](O)[C@@H](O)CO[C@H]1O [L-ARABINOSE] | > 50 | > 50
24 | CCCCCCCCCCCC(=O)O[C@@H]1[C@@H](OC(=O)CCCCCCCCCCC)[C@H](OC)OC[C@@H]1OC(=O)CCCCCCCCCCC | > 50 | > 50
25 | C=C[C@H]1CC[C@H]2[C@@H]3CC=C4C[C@@H](O[C@@H]5OC[C@@H](O)[C@@H](OC(C)=O)[C@@H]5O)CC[C@]4(C)[C@H]3CC[C@]12C | 67 | 96
26 | CC[C@H](O)CC(=O)NCCc1ccc(O)cc1 | > 50 | 
27 | CCCCCCCCCCCC(=O)NCCc1cc(Br)c(O)c(Br)c1 | 17 | 
28 | NCCc1ccc(O)cc1 [TYRAMINE] | 160 | 
29 | CC/C=C\C/C=C\C/C=C\CCCC(=O)NCCc1ccc(O)cc1 | 38 | 
30 | CO[C@H]1O[C@H](COC(=O)c2ccccc2)[C@H](OC(=O)c2ccccc2)[C@H](OC(=O)c2ccccc2)[C@H]1OC(=O)c1ccccc1 | 29 | > 50
31 | CCCCO[C@@H]1OC[C@H](OC(C)=O)[C@H](OC(C)=O)[C@H]1OC(C)=O | > 50 | > 50
32 | CO[C@@H]1OC[C@H](OC(C)=O)[C@H](OC(C)=O)[C@H]1OC(C)=O | > 50 | > 50
33 | CO[C@H]1OC[C@H](OC(=O)c2ccccc2)[C@H](OC(=O)c2ccccc2)[C@H]1OC(=O)c1ccccc1 | 35 | > 50
